From ChEMBL document CHEMBL3045703, “Synthesis and insect antifeedant activity of plumbagin derivatives with the amino acid moiety” (2009) come the findings set out here.

Common to all, as to format: functional
For assay [1], the system named is Achaea janata. Kind of assay: Toxicity in third instar larvae of Achaea janata assessed as mortality at 4 ug/insect measured after 4 to 28 days by topical bioassay.
For assay [2], the system named is Spodoptera litura. The experiment in a line: Toxicity in third-instar larvae of tobacco caterpillar Spodoptera litura assessed as mortality at 4 ug/insect measured after 4 to 28 days by topical bioassay.
Assay [3] has as its system Achaea janata. The experiment in a line: Antifeedant activity against third instar larvae of Achaea janata in compound treated fresh castor leaves assessed as consumption at 28 +/- 2 degC, relative humidity 65 +/- 5 measured after 6 to 24 hr. The method in brief:
(§1)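 No-choice leaf-disk test on castor leaf discs; control discs got solvent only. Prestarved third instar larvae reared on fresh castor leaves at 28 ± 2 °C, RH 65 ± 5, 16:8 light/dark. Consumed area tracked at 6, 12 and 24 h and measured with a leaf area meter. Antifeedant index = (C − T)/(C + T) × 100. 10 sets per concentration, each test run in triplicate; mean ± SD.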

The test system of assay [4] is Spodoptera litura. The experiment in a line: Antifeedant activity against third-instar larvae of tobacco caterpillar Spodoptera litura in compound treated fresh castor leaves assessed as consumption at 28 +/- 2 degC, relative humidity 65 +/- 5 measured after 6 to 24 hr. The method in brief: as §1
The test system of assay [5] is Achaea janata. The experiment in a line: Toxicity in third instar larvae of Achaea janata assessed as mortality at 1 ug/insect measured after 4 to 28 days by topical bioassay.
In assay [6] the test system is Spodoptera litura. Kind of assay: Toxicity in third-instar larvae of tobacco caterpillar Spodoptera litura assessed as mortality at 1 ug/insect measured after 4 to 28 days by topical bioassay.
Assay [7] deals with Achaea janata. Kind of assay: Antifeedant activity against third instar larvae of Achaea janata in compound treated fresh castor leaves assessed as consumption at 0.1% measured after 6 to 24 hr. The method in brief:
as §1

In assay [8] the test system is Spodoptera litura. Kind of assay: Antifeedant activity against third-instar larvae of tobacco caterpillar Spodoptera litura in compound treated fresh castor leaves assessed as consumption at 0.1% measured after 6 to 24 hr. The method, boiled down: as §1

Some results are limits rather than exact numbers.

By mortality is commonly meant the share of the test organisms that died.

As for `COc1cccc2c1C(=O)C(NCCOC(=O)[C@H](Cc1ccccc1)NC(C)=O)=C(C)C2=O`, the mortality with Achaea janata [1] is reported as 23.4%; in the assay on Spodoptera litura [2], less than 20%. Further, the “antifeedant EC50” value in the assay on Achaea janata [3] is recorded as 51.96 microg/cm2. The “Antifeedant EC50 (leaf-consumption)” value in the assay on Spodoptera litura [4] is recorded as 105.93 microg/cm2.

As for `COc1cccc2c1C(=O)C(NCCOC(=O)[C@H](C)NC(C)=O)=C(C)C2=O`, the mortality in the assay on Achaea janata [1] and with Spodoptera litura [2] was less than 20% throughout. In the assay with Achaea janata [3], the “antifeedant EC50” value worked out at 340.63 microg/cm2. Moreover, the “Antifeedant EC50 (leaf-consumption)” value with Spodoptera litura [4] is listed as greater than 500 microg/cm2.

For the molecule `COc1cccc2c1C(=O)C(NCCOC(=O)[C@H](CS)NC(C)=O)=C(C)C2=O`, the mortality in the assay on Achaea janata [1] is less than 20%; with Spodoptera litura [2] it was 100%. Moreover, in the assay with Achaea janata [3], the “antifeedant EC50” value is reported as greater than 500 microg/cm2. Further, the “Antifeedant EC50 (leaf-consumption)” value in the assay with Spodoptera litura [4] is listed as greater than 500 microg/cm2.

As for `CC[C@H](C)[C@H](NC(C)=O)C(=O)OCCNC1=C(C)C(=O)c2cccc(OC)c2C1=O`, the mortality with Achaea janata [1] and in the assay on Spodoptera litura [2] was less than 20% in each case. For the same molecule, the “antifeedant EC50” value with Achaea janata [3] was determined as 292 microg/cm2. The “Antifeedant EC50 (leaf-consumption)” value in the assay on Spodoptera litura [4] is on record as greater than 500 microg/cm2.

In the case of `C/C=C(\C)C(=O)O[C@H]1C[C@@H](OC(C)=O)[C@@]2(C(=O)OC)CO[C@H]3[C@@H](O)[C@@](C)([C@]45O[C@@]4(C)[C@@H]4C[C@H]5O[C@@H]5OC=C[C@@]54O)[C@H]4[C@]1(CO[C@]4(O)C(=O)OC)[C@@H]32` [AZADIRACHTIN A], the mortality in the assay with Achaea janata [5] turned out to be 93.6%; in the assay on Spodoptera litura [6], 84%.

On to `COc1cccc2c1C(=O)C(NCCOC(=O)CNC(C)=O)=C(C)C2=O`, for which the mortality is given as 100% in the assay on Achaea janata [1] and less than 20% in the assay on Spodoptera litura [2]. The “antifeedant EC50” value with Achaea janata [3] worked out at 69.51 microg/cm2. Besides, the “Antifeedant EC50 (leaf-consumption)” value in the assay with Spodoptera litura [4] was found to be 36.87 microg/cm2.

As for `COc1cccc2c1C(=O)C(NCCOC(=O)c1ccc(NC(C)=O)cc1)=C(C)C2=O`, the mortality with Achaea janata [1] was less than 20%; in the assay on Spodoptera litura [2], 63.8%. In addition, the “antifeedant EC50” value in the assay with Achaea janata [3] is given as 268.88 microg/cm2. In the assay with Spodoptera litura [4], the “Antifeedant EC50 (leaf-consumption)” value is 117.25 microg/cm2.

Turning to `COc1cccc2c1C(=O)C(NCCOC(=O)[C@@H](NC(C)=O)C(C)C)=C(C)C2=O`, the mortality is 32.6% in the assay with Achaea janata [1] and 84.5% in the assay with Spodoptera litura [2]. In the assay on Achaea janata [3], the “antifeedant EC50” value is reported as 104.59 microg/cm2. In the assay on Spodoptera litura [4], the “Antifeedant EC50 (leaf-consumption)” value was greater than 500 microg/cm2.

Regarding `COc1cccc2c1C(=O)C(NCCOC(=O)[C@H](CCSC)NC(C)=O)=C(C)C2=O`, the mortality is on record as 100% in the assay on Achaea janata [1] and less than 20% in the assay with Spodoptera litura [2]. The “antifeedant EC50” value with Achaea janata [3] is 37.37 microg/cm2. For the same molecule, in the assay with Spodoptera litura [4], the “Antifeedant EC50 (leaf-consumption)” value amounted to 48.47 microg/cm2.

For the molecule `COc1cccc2c1C(=O)C(NCCOC(=O)CCCNC(C)=O)=C(C)C2=O`, the mortality in the assay with Achaea janata [1] and in the assay with Spodoptera litura [2] was less than 20% in each case. The “antifeedant EC50” value in the assay on Achaea janata [3] is on record as greater than 500 microg/cm2. The “Antifeedant EC50 (leaf-consumption)” value in the assay with Spodoptera litura [4] is given as 247.59 microg/cm2.

For the molecule `COc1cccc2c1C(=O)C(NCCOC(=O)[C@H](CC(C)C)NC(C)=O)=C(C)C2=O`, the mortality with Achaea janata [1] was less than 20%; in the assay on Spodoptera litura [2], 74.2%. In addition, the “antifeedant EC50” value with Achaea janata [3] is recorded as greater than 500 microg/cm2. Besides, the “Antifeedant EC50 (leaf-consumption)” value in the assay with Spodoptera litura [4] was 466.28 microg/cm2.

On to `CC1=CC(=O)c2c(O)cccc2C1=O` [PLUMBAGIN], for which the figures for the Activity in the assay on Achaea janata [7] and in the assay on Spodoptera litura [8] were 35.69% and 26%, respectively. In addition, the mortality in the assay on Achaea janata [1] and in the assay with Spodoptera litura [2] was less than 20% in each case.

With `COc1cccc2c1C(=O)C(NCCOC(=O)[C@H](Cc1ccc(O)cc1)NC(C)=O)=C(C)C2=O`, the mortality in the assay on Achaea janata [1] is 24.6%; in the assay on Spodoptera litura [2], less than 20%. The “antifeedant EC50” value in the assay with Achaea janata [3] worked out at 199.45 microg/cm2. In addition, the “Antifeedant EC50 (leaf-consumption)” value in the assay on Spodoptera litura [4] is given as 461 microg/cm2.
